Test results reported in ChEMBL document CHEMBL3244358, “Conformational analogues of antihypertensive agents related to guanethidine” (J Med Chem, 1977).
Activity calls are given as the source filed them. No cut-off for these calls is given here.

Experiments:
[1] = organism: Cavia porcellus; assay: Antagonist activity at adrenergic receptor in guinea pig vas deferens assessed as inhibition of electrically-induced release of norepinephrine measured every 10 mins; assay type: tissue-based
How it was run: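 Isolated guinea pig vas deferens in Krebs solution, stimulated transmurally for 15 s every 4 min at 25-35 shocks/s, 0.1 ms pulses, supramaximal 110-120 V. Salts were dissolved in distilled water, with a fresh preparation for each drug. Responses were read at 10-min intervals. ID50, the bath concentration giving 50% inhibition, came from dose-response curves of at least three concentrations, as free base.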

[2] = organism: Cavia porcellus; assay: Equipotent molar ratio, ratio of compound ID50 to guanethidine ID50 for adrenergic receptor in guinea pig vas deferens assessed as inhibition of electrically-induced release of norepinephrine
[3] = organism: Cavia porcellus; assay: Antagonist activity at adrenergic receptor in guinea pig vas deferens assessed as inhibition of electrically-induced release of norepinephrine at 1 x 10^-4 M measured every 10 mins; assay type: tissue-based

Row | Compound | ID50 [1] | EPMR [2] | inhibition [3]
1 | N=C(N)NC1CCc2ccc([N+](=O)[O-])cc21 (stereo unspecified) | 2 ×10⁻⁵ M | 10 | –
2 | N=C(N)NC/C=C/C1CCCCC1 | 7.7 ×10⁻⁷ M | 0.39 | –
3 | N=C(N)NC1CCc2ccccc21 (stereo unspecified) | 5.8 µM | 2.9 | –
4 | COc1ccc2c(c1)CCC2NC(=N)N (stereo unspecified) | – | – | inactive
5 | N=C(N)NC1Cc2ccccc2C1 | – | – | inactive
6 | N=C(N)NCCN1CCCCCCC1 | 2 µM | – | –
7 | N=C(N)NC/C=C\C1CCCCC1 | 9.8 ×10⁻⁸ M | 0.049 | –

Now from value to molecule:

Row | ID50 [1] | EPMR [2] | inhibition [3] | Compound
8 | 5 µM | 2.5 | – | N=C(N)NCCc1ccc2ccccc2c1
9 | 5.05 µM | 2.52 | – | N=C(N)N[C@@H]1C[C@H]1c1ccccc1
10 | 1.9 ×10⁻⁷ M | 0.095 | – | N=C(N)NCc1cccc2ccccc12
11 | 2.5 µM | 1.25 | – | N=C(N)NCC1Cc2ccccc21 (stereo unspecified)
12 | 7.3 µM | 3.65 | – | N=C(N)NC[C@@H]1C[C@H]1c1ccccc1
13 | 9.1 µM | 4.55 | – | N=C(N)NC[C@H]1C[C@H]1c1ccccc1 (relative stereo)
14 | – | – | inactive | N=C(N)N[C@H]1C[C@H]1c1ccccc1 (relative stereo)
15 | 1.2 ×10⁻⁵ M | 6 | – | N=C(N)NCCc1cccc2ccccc12
